Laboratory results from the EternaBench riboswitch data.

Test system: MS2 coat protein
Assay: apparent Kd, MS2 coat protein; higher = weaker binding; RNA-MaP array; FMN 200 µM where present
Summary of the method: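 The apparent Kd is the median of filtered binding-curve fits, one per cluster, to green signal normalised to red-channel RNA signal and control-cluster median Fmax. The clusters were on Illumina sequencing chips, and stalled E. coli RNA polymerase had transcribed the designs on them. Titration used SNAP-549-labelled MS2 coat protein from 0.7 or 1.5 nM, doubling to 3 µM, without and then with constant ligand, in 100 mM Tris-HCl pH 7.5, 80 mM KCl, 4 mM MgCl2, BSA, DTT, yeast tRNA and Tween-20.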

[1] = designed as: OFF switch for flavin mononucleotide, no ligand
[2] = ligand present: flavin mononucleotide, designed as: OFF switch for flavin mononucleotide
[3] = designed as: ON switch for flavin mononucleotide, no ligand
[4] = ligand present: flavin mononucleotide, designed as: ON switch for flavin mononucleotide

## CGCGUAUGAGGAUAUGCAUAAAAGGGUGCACUGAGUCUGAGACAUGAGGAUCACCCAUGUAGAAGGCGUGCGCU
[1]
  apparent Kd: 12.9 nM
[2]
  apparent Kd: 16 nM

## CGCUAAUAGAACGAUUUGUGAAGACAUGAGGAUCACCCAUGUAGAAGGACAACGGAAUAAACGUUGUAGGAUAUACACUUAGCG
[1]
  apparent Kd: 18.1 nM
[2]
  apparent Kd: 24.4 nM

## CGCUACAGCCAGAAGGACAUGAGGAUCACCCAUGUAGGAUAUGGGAGACACAGUCCCGUGUAGAGAAACUACGCUACUGUAGCG
[3]
  apparent Kd: 679 nM
[4]
  apparent Kd: 464 nM

## CGCUACUACCAGAAGGACAUGAGGAUCACCCAUGUAGGAUAUGGGUUACACGUUCCUGUGUUUUGUUACUACGCUACGUAUGCG
[3]
  apparent Kd: 621 nM
[4]
  apparent Kd: 29 nM

## CGCUCAAUUACUUUGAAUAGAAUCAGAAGGCGUUACAUGAGGAUCACCCAUGUUAUGACGUGUAACGAGGAUAUGAAUUGAGCG
[1]
  apparent Kd: 7.18 nM
[2]
  apparent Kd: 30.5 nM

## CGCUCAAUUACUUUGAAUAGAAUCAGAAGGCGUUACAUGAGGAUCACCCAUGUUAUGAUGUGUAACGAGGAUAUGAAUUGAGCG
[1]
  apparent Kd: 38.2 nM
[2]
  apparent Kd: 208 nM

## CGCUCUAUAUAUUUGGCAAGAAUCAGAAGGCGUUACAUGAGGAUCACCCAUGUUUUGAAUAGUAACGAGGAUAUGAUAUGAGCG
[1]
  apparent Kd: 21.6 nM
[2]
  apparent Kd: 25 nM

## CGCUGUCACGCAGGAUAUGCAUUGGAUUACAAUGCAGAAGGGCGAUCACAUGAGGAUCACCCAUGUGUAGACAGUGAAUAAGAG
[3]
  apparent Kd: 611 nM
[4]
  apparent Kd: 49.6 nM

## CGCUGUCAUGCAGGAUAUGCAUUGGAUUACAAUGCAGAAGGGCGAUUACAUGAGGAUCACCCAUGUGUAGACAGUGAAGAAGAG
[3]
  apparent Kd: 415 nM
[4]
  apparent Kd: 34.4 nM

## CGCUGUCAUGCAGGAUAUGCAUUGGAUUGCAAUGCAGAAGGGCGAUUACAUGAGGAUCACCCAUGUGUAGACAGUGAAGAAGAG
[3]
  apparent Kd: 160 nM
[4]
  apparent Kd: 12.6 nM

## CGGAAUUGUACAGGAUAUGAGGGUGCCUGAGCCUCAGAAGGGUAGACCGACAUGAGGAUCACCCAUGUAUGUGGAUAACGUCCG
[3]
  apparent Kd: 75.5 nM
[4]
  apparent Kd: 336 nM

## CGGCACGCAGGAUAUGCCUUUGAGUACAUGAGGAUCACCCAUGUCUUCACCCUCAUUAGGGCAGAAGGGCGAUAUC
[1]
  apparent Kd: 24.4 nM
[2]
  apparent Kd: 32.2 nM

## CGGCAUGUCUGAGGAUAUCUGCACGUUUAGUGCAGAGAAGGCAGAACAUGAGGAUCACCCAUGUAGAUCAUUAACCGAUUAAUU
[1]
  apparent Kd: 228 nM
[2]
  apparent Kd: 337 nM

## CGGCGGAAAGGAUAUGCAGAAAUAUCAAAAUGUGGGCCACGACAUGAGGAUCACCCAUGUAGAAGGUUCAGCCG
[1]
  apparent Kd: 15.5 nM
[2]
  apparent Kd: 12.7 nM

## CGGCGUAGCGUAAGGAUAUCGCGCGGUGUAAUUGUUGAGAAGGUACAUGAGGAUCACCCAUGUGGUCAGCCGGC
[1]
  apparent Kd: 40 nM
[2]
  apparent Kd: 40 nM

## CGGGAGUCAGGAUAUACGGUCAUGUCGCCAGAUGUCAUGGUACAUGAGGAUCACCCAUGUAGAAGGGAGGAGAU
[1]
  apparent Kd: 75.7 nM
[2]
  apparent Kd: 136 nM

## CGGGUCUGAGGAUAUCCAUCUUCAUACAUGAGGAUCACCCAUGUUUACCUUUGGGUUUUUGGAGAAGGCAGUUUUC
[1]
  apparent Kd: 43.5 nM
[2]
  apparent Kd: 74.6 nM

## CGGUACUUAGGAUAUACAUGAGGAUCACCCAUGUAGAAAUGGUGGGUGCCGUCCUGUGGUAGAAGGAAGAAUCG
[1]
  apparent Kd: 28.5 nM
[2]
  apparent Kd: 50.2 nM

## CGGUCGAUAUCAGGAUAUCGUUUAAUUACAUGAGGAUCACCCAUGUUGACAUGGAAUAUAACAUGCGAGAAGGGAUUACGAUCG
[3]
  apparent Kd: 13.9 nM
[4]
  apparent Kd: 9.85 nM

## CGGUCGAUGUAAGGAUAUCGACUGGAAUACAGUCGAGAAGGUACAUGAGGAUCACCCAUGUAAACCUAUAAUAAAUAACGACCG
[1]
  apparent Kd: 11.7 nM
[2]
  apparent Kd: 14.4 nM

## CGGUGACGUGUAGGAUAUGGAGGUGGGUUUUGGCCAGAAGGACAUGAGGAUCACCCAUGUGGUAGAGGGUUGGCGGCGGCCCGU
[1]
  apparent Kd: 15 nM
[2]
  apparent Kd: 14.7 nM

## CGUAGGAUCCAGAAGGCAUGAACAUGAGGAUCACCCAUGUGAAAACACAUGAGGAUAUGGAUCCUACGAAAAGUGCGAAAGCAC
[3]
  apparent Kd: 5.4 nM
[4]
  apparent Kd: 4.66 nM

## CGUAGGAUGCAGAAGGCAUGAACAUGAGGAUCACCCAUGUGAAAACACAUGAGGAUAUGCAUCCUACGAAAAGUGCGAAAGCAC
[3]
  apparent Kd: 5.89 nM
[4]
  apparent Kd: 4.69 nM

## CGUAUACAUGAGGAUCACCCAUGUGAGGAUAUGCUUUAUUAUUAUUAUUAUUAUUGUUGCAGAAGGUACAUUGC
[1]
  apparent Kd: 23.5 nM
[2]
  apparent Kd: 18.2 nM

## CGUAUGUAAGGAUAUAGCCACAUUACGAAUAAGUAGUGUGGCUAGAAGGUACAUGAGGAUCACCCAUGUAUGGG
[1]
  apparent Kd: 153 nM
[2]
  apparent Kd: 85.3 nM

## CGUAUGUCAGGAUAUGCGUAAACCGGUCAGGGCGAGCGGCAGCAGAAGGGACAUGAGGAUCACCCAUGUUCGGG
[1]
  apparent Kd: 46.7 nM
[2]
  apparent Kd: 46.6 nM

## CGUCUAUGCCAGAAGGCAUAAAACAUGAGGAUCACCCAUGUCAAAGACAUGAGGAUAUGGCAUAGACGAAAAGUGCGAAAGCAC
[3]
  apparent Kd: 17.9 nM
[4]
  apparent Kd: 4.97 nM

## CGUGACGACAUAGGAUAUUGAUACAUGAGGAUCACCCAUGUCACCCAUUUAUAUAUUAGUGAUGACAAGAAGGAUGUGGUCACG
[3]
  apparent Kd: 33.3 nM
[4]
  apparent Kd: 7.13 nM

## CGUGCGUAUGUGAGGAUAUGCUGGUCCUUGGAUCGGCAGAAGGCACAUGAGGAUCACCCAUGUGGUGUCGUACG
[1]
  apparent Kd: 351 nM
[2]
  apparent Kd: 22.9 nM

## CGUGCGUAUGUGAGGAUAUGCUGGUCCUUGGCUCGGCAGAAGGCACAUGAGGAUCACCCAUGUGGUGUCGUACA
[1]
  apparent Kd: 78.2 nM
[2]
  apparent Kd: 156 nM

## CGUGUUAACGAAGGAUAUGGAUACAUGAGGAUCACCCAUGUAUAUUUUGUGAUCUUGUUUAAGAUCCAGAAGGUCGUAUACACG
[1]
  apparent Kd: 33.8 nM
[2]
  apparent Kd: 84.7 nM

## CGUUAUUCAGGAUAUGGUGUGUUAUACAUGAGGAUCACCCAUGUAGAUCCUGGUUAGGCCUCAGAAGGGAAUGUUC
[1]
  apparent Kd: 165 nM
[2]
  apparent Kd: 145 nM

## CGUUGAUAAUAUCUUCACAUGAGGAUCACCCAUGUCGCUCGACAGGAUAUAUUUGAGUUGUUUAAGUAGAAGGGUCGCAGAUGC
[3]
  apparent Kd: 148 nM
[4]
  apparent Kd: 136 nM

## CGUUUAUUUAUUGGAUUAUAUUAUGAGGAUAUCAAUAUUUAUUACAUGAGGAUCACCCAUGUUAAUGAGAAGGCAUAAUUAACG
[3]
  apparent Kd: 9.99 nM
[4]
  apparent Kd: 6.68 nM

## CGUUUGUGGCAACUAUCCUCACAUGAGGAUCACCCAUGUAGGGAGGAUAUGCAUUUAAAGAAGUGGCAGAAGGCCCUACACGAA
[1]
  apparent Kd: 101 nM
[2]
  apparent Kd: 89.5 nM

## CUAAAAGUCGAGGAUAUGCACCGGCUUUUUGACGCAGAAGGCGACACAUGAGGAUCACCCAUGUCGGUACGCGA
[1]
  apparent Kd: 12.2 nM
[2]
  apparent Kd: 13 nM

## CUAGACAGAUCAGGAUAUCAUCGCAUGGUGCAUCCCUGUGAUUACAUGAGGAUCACCCAUGUGCAUGAGAAGGGAUUACUAUGU
[1]
  apparent Kd: 46.5 nM
[2]
  apparent Kd: 13.1 nM

## CUAGCAACAUGAGGAUCACCCAUGUAGGAUAUCGCUAUUGUAAUCAUGAAACAUGAUUACAAUAGCGAGAAGGACAUAUGCUAU
[1]
  apparent Kd: 8.33 nM
[2]
  apparent Kd: 9.83 nM

## CUAUGAGCGAUAGGAUAUACUGAGAUUGAAUGGGUAGAAGGAUCGAUCGUGUAGAAGACAUGAGGAUCACCCAUGUUACGGGCC
[3]
  apparent Kd: 73.9 nM
[4]
  apparent Kd: 93.5 nM

## CUAUGAGCGAUAGGAUAUACUGAGAUUGAGUGGGUAGAAGGAUCGAUCGUGUAGAAGACAUGAGGAUCACCCAUGUUACGGGCC
[3]
  apparent Kd: 115 nM
[4]
  apparent Kd: 147 nM

## CUAUGCCGAAUAGGAUAUUCGAUCAAAAGGAUAGAAGAAGGGUUACAUGAGGAUCACCCAUGUAUGCACAUGAGGAUCCCUUAG
[1]
  apparent Kd: 279 nM
[2]
  apparent Kd: 316 nM

## CUAUUACGAGGAUAUGAUUUAAAUAACAUGAGGAUCACCCAUGUUUUUACGUUAUUUUGUUUAGAAGGCGUAUUGU
[1]
  apparent Kd: 52.9 nM
[2]
  apparent Kd: 35.7 nM

## CUAUUAUUGAUCCAUUUUUUCAACAUGAGGAUCACCCAUGUGCAGGAUAUCGUGAUUAUUAUCAACGAGAAGGGCAAAUUCACG
[1]
  apparent Kd: 45.7 nM
[2]
  apparent Kd: 149 nM

## CUAUUCCGAGGAUAUACAUGAGGAUCACCCAUGUCGGGCCUCUGGCCUAAGGCCGAAAGUAGAAGGUGGGUUUC
[1]
  apparent Kd: 64.6 nM
[2]
  apparent Kd: 61.5 nM

## CUAUUUUGUGCCUCAUUUACAUGAGGAUCACCCAUGUUAACUUAGGAUAUAUUUAUAUUGUUAGAGUAGAAGGAAGUACAAUUU
[1]
  apparent Kd: 83.5 nM
[2]
  apparent Kd: 55.9 nM

## CUCAAGUUAGGAUAUUGACGCCCAAGACGGCGUCUUGGGCACAAGAAGGGACAUGAGGAUCACCCAUGUCAAUA
[1]
  apparent Kd: 24.1 nM
[2]
  apparent Kd: 27.7 nM

## CUCACAAGAGGAUAUUAAUAGCUUAACAUGAGGAUCACCCAUGUCCUUUUCUCGGGAUUUUGAGAAGGCUUGUGUG
[1]
  apparent Kd: 341 nM
[2]
  apparent Kd: 189 nM

## CUCACGUUAGUAGGAUAUCCGACAUGAGGAUCACCCAUGUCACUACGCCGAUAGGGAAGGUGUAAGGAGAAGGGCUGAUAAAUA
[3]
  apparent Kd: 124 nM
[4]
  apparent Kd: 92.9 nM

## CUCAGACAUGAGGAUCACCCAUGUCAGGAUAUCGUCUACCUGUGGAAACACAGGUAGACGAGAAGGGAUGUGUU
[1]
  apparent Kd: 51.6 nM
[2]
  apparent Kd: 44.1 nM

## CUCAGCUCGUCAGGAUAUACGUCACUGCUUCGGCAGUGUGGUAAGAUCACAUGAGGAUCACCCAUGUAGAAGGGACGAGCUGAU
[1]
  apparent Kd: 11.7 nM
[2]
  apparent Kd: 248 nM

## CUCAUGUAAGGAUAUCAGUAGUAAAAAAAUAAAAUUACUACUGAGAAGGUACAUGAGGAUCACCCAUGUAUCUU
[1]
  apparent Kd: 84.8 nM
[2]
  apparent Kd: 72.5 nM

## CUCAUGUAAGGAUAUCAGUAGUAAAAAAAUAAAAUUACUACUGAGAAGGUACAUGAGGAUCACCCAUGUCCUUC
[1]
  apparent Kd: 96.1 nM
[2]
  apparent Kd: 56.2 nM

## CUCGCGUUAGGAUAUGCUAGCUGAGAAUAAUCUGCAGCGGUGCAGAAGGAACAUGAGGAUCACCCAUGUAGGGA
[1]
  apparent Kd: 278 nM
[2]
  apparent Kd: 43.6 nM

## CUCUUGGCAGGAUAUGCUCUCUUAGACAUGAGGAUCACCCAUGUGUUCAUUCUUUCUUUUGCAGAAGGGCCUUAAC
[1]
  apparent Kd: 87.1 nM
[2]
  apparent Kd: 82.8 nM

## CUCUUGUGAGGAUAUCAGUAGUAAAAAAAUAAAAUUACUACUGAGAAGGCACAUGAGGAUCACCCAUGUGACUU
[1]
  apparent Kd: 26.2 nM
[2]
  apparent Kd: 30.5 nM
